Measurements: paper PMC4654616 (ACS chemical biology, 2015)
Read-outs that look alike come from different tables or passages of the source.

Legend:
uPAR [1] = molecular target: T1, uPAR (Homo sapiens, UniProt Q03405); test: Fluorescence polarization, displacement of AE147-FAM peptide from uPAR; assay type: binding
Procedure, shortened: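 Test compound was serially diluted in DMSO, then in PBS with 0.01% Triton X-100 (final 100 µM to 0.046 µM). It was preincubated at least 15 min with uPAR before AE147-FAM peptide was added. Final levels were 320 nM uPAR, 100 nM peptide and 2% DMSO. Polarization was read at ex 485/em 530 nm in duplicate. Peptide-only and uPAR + peptide controls were run in quadruplicate.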

uPAR•uPAATF interaction [2] = molecular target: T2, uPAR•uPAATF interaction (Homo sapiens, UniProt Q03405); test: Microtiter-based ELISA for uPAR•uPAATF; assay type: binding
Procedure, shortened: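 Wells were coated with uPA_ATF (2 µg·mL⁻¹ in PBS, 2 h, 4 °C) and blocked 1 h at room temperature. Purified uPAR lacking the GPI anchor (75 nM, PBS with 0.025% Triton X-100) was added with test compound for 30 min. Compound was screened at 50 µM or titrated 100 to 0.4 µM, with 1% DMSO final. After washing, bound uPAR was detected by biotinylated anti-uPAR antibody (1 h), streptavidin-HRP (20 min) and TMB/H₂O₂ with H₂SO₄ stop; n = 2.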

uPAR•uPAATF interaction [3] = molecular target: T2, uPAR•uPAATF interaction; assay type: binding
[4] = molecular target: uPAR•uPA binding on HEK-293-uPAR cells (Homo sapiens, UniProt Q03405); test: FACS analysis of FITC-conjugated uPA binding to HEK-293-uPAR cells; assay type: cell-based; details: read-out: inhibition of uPA-FITC binding to uPAR (FACS)
[5] = molecular target: VTN•uPAR•uPAATF interaction (Homo sapiens, UniProt Q03405); test: Microtiter-based ELISA for uPAR•VTN; assay type: binding
Procedure, shortened: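 Full-length VTN (5 µg·mL⁻¹, carbonate buffer pH 9.6) was coated 12 h at 4 °C, then blocked 1 h at room temperature. Wells received 120 nM uPAR•uPA_ATF complex in PBS with 0.01% Triton X-100 plus test compound for 60 min. Compound was screened at 50 µM or titrated 100 to 0.4 µM, with 1% DMSO final. Bound uPAR was detected by biotinylated anti-uPAR antibody (1 h), streptavidin-HRP (20 min) and TMB/H₂O₂ with H₂SO₄ stop; n = 2.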

[6] = system: Rac1 activation in MDA-MB-231 cells; test: Rac1 pull-down assay; assay type: cell-based, human
[7] = system: FAK phosphorylation in MDA-MB-231 cells; test: Western blot for phospho-FAK; assay type: cell-based, human
Procedure, shortened: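 MDA-MB-231 lysates were made in RIPA buffer with protease and phosphatase inhibitors. Thirty micrograms of protein were resolved on 10% SDS-PAGE and transferred to nitrocellulose. Blots were probed overnight at 4 °C for total FAK, phospho-FAK (Y397) or actin. Dye-conjugated anti-mouse or anti-rabbit secondaries were detected by infrared fluorescence imaging.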

uPAR [8] = molecular target: T1, uPAR; test: Saturation transfer difference; assay type: binding; details: 438 µM 7, uPAR 50 fold less
uPAR [9] = molecular target: T1, uPAR; test: Isothermal titration calorimetry of 7 against purified uPAR; assay type: binding
MDA-MB-231 cells [10] = test: Boyden Matrigel invasion chamber assay; assay type: cell-based; details: Homo sapiens, MDA-MB-231, 16 h, read-out: IC50 for MDA-MB-231 cell invasion
Procedure, shortened: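 MDA-MB-231 cells were serum-starved 4 h. Matrigel inserts had fibronectin (30 ng µl⁻¹) coated on the underside overnight at 4 °C and were equilibrated 2 h in serum-free medium. The upper chamber received 5 × 10⁴ cells in 0.1% FBS medium with test compound or 1% DMSO. The lower chamber held 10% FBS medium with the same compound. After 16 h at 37 °C, invaded cells were methanol-fixed, hematoxylin-stained and counted in ten 200× fields; n = 3.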

MTT cell viability assay = assay type: cell-based, human; details: human, MDA-MB-231 cells
Procedure, shortened: (§1)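 MDA-MB-231 cells were grown in DMEM with 10% FBS and 1% penicillin/streptomycin at 37 °C, 5% CO₂. Cells (10⁴/well) were plated overnight, then treated 3 days with test compound or DMSO control. MTT (20 µl of 5 mg/ml) was added for 2 h at 37 °C. Viable cells were quantified by absorbance at 570 nm with 630 nm reference.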

MDA-MB-231 cells [11] = test: MTT cell viability assay; assay type: cell-based, human; details: MDA-MB-231, 100 µM
Procedure, shortened: as §1

T2 sequence (Q03405 23-305 limits assumed): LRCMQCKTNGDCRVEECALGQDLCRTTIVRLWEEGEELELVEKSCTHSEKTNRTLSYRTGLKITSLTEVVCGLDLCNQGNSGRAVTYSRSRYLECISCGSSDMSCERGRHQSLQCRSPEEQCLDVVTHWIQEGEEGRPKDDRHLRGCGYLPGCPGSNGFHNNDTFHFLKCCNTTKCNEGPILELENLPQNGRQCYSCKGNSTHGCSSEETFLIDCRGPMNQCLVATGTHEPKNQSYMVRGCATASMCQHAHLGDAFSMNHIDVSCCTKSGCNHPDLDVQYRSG
T1 sequence (Q03405 23-305 limits assumed): as above
Chain of uPAR•uPA binding on HEK-293-uPAR cells (Q03405 23-305 limits assumed): as above
Chain of VTN•uPAR•uPAATF interaction (Q03405 23-305 limits assumed): as above

| Compound | Ki (uPAR [1]) [µM] | IC50 (uPAR•uPAATF interaction [2]) [µM] | IC50 (uPAR•uPAATF interaction [3]) [µM] | inhibition at 100 µM [4] [%] | IC50 [5] [µM] | Rac1 activation [6] | FAK phosphorylation at Y397 [7] | direct binding to uPAR (STD-NMR and ITC) (uPAR [8]) | IC50 (uPAR•uPAATF interaction [2]; IC50 for inhibition of uPAR•uPAATF interaction (ELISA), 75 nM uPAR, immobilized uPAATF) [µM] | Kd (uPAR [9]) [µM] | enthalpy (ΔH) (ITC) (uPAR [9]; 25 °C) [kcal/mol] | entropy (ΔS) (ITC) (uPAR [9]; 25 °C) [kcal/mol] | IC50 (MDA-MB-231 cells [10]) [µM] | viability at 3 days, 100 µM (MTT cell viability assay) [%] | cytotoxicity (MDA-MB-231 cells [11]) |
| --- | --- | --- | --- | --- | --- | --- | --- | --- | --- | --- | --- | --- | --- | --- | --- |
| CCCCCCOc1cccc(N2C(=O)C(O)=C(C(=O)c3ccccc3)C2c2ccc(CC)cc2)c1 (stereo not drawn) [Compound 1, 4-benzoyl-5-(4-ethylphenyl)-1-(3-(hexyloxy)phenyl)-3-hydroxy-1H-pyrrol-2(5H)-one] | 4.2 | 58 |  |  |  |  |  |  |  |  |  |  |  |  |  |
| Cc1ccc(N2C(=O)C(O)=C(C(=O)c3ccc(Cl)cc3)C2c2cccc(F)c2)cc1Br (stereo not drawn) [Compound 7, 1-(3-bromo-4-methylphenyl)-4-(4-chlorobenzoyl)-5-(3-fluorophenyl)-3-hydroxy-1H-pyrrol-2(5H)-one] |  |  | 12.9 | ~40 | 32.8 | inhibited Rac1 activation in a concentration-dependent manner | significantly inhibited | binds directly to uPAR | 18 | 17.2 | -6.4 | 0.01 | 35 | > 80 | not cytotoxic |
